Measurements published in ChEMBL document CHEMBL1145166, “Dipeptides as effective prodrugs of the unnatural amino acid (+)-2-aminobicyclo[3.1.0]hexane-2,6-dicarboxylic acid (LY354740), a selective group II metabotropic glutamate receptor agonist” (J Med Chem, 2005).

Columns and labels:
[1] = Plasma concentration of LY-354740 in rats after oral administration of compound at a dose of 5 mg equiv 1/kg at 0.5 hr; type: ADME; settings: rat
Procedure, shortened: (§1)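 Male Fischer 344 rats (190–250 g), fasted overnight, food returned ~4 h postdose; single oral dose of prodrug molar-equivalent to 5 mg/kg parent, in pH 2.5 20 mM KHPO₄. Blood drawn at 0.5, 1 and 3 h; plasma stored at –20 °C or below until analysis. Three plasma samples per time point; parent and prodrug measured.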

[2] = Plasma concentration of LY-354740 in rats after oral administration of compound at a dose of 5 mg equiv 1/kg at 1 hr; type: ADME; settings: rat; procedure, shortened: as §1
[3] = Plasma concentration of LY-354740 in rats after oral administration of compound at a dose of 5 mg equiv 1/kg at 3 hr; type: ADME; settings: rat; procedure, shortened: as §1
[4] = system: Caco-2; assay: Inhibition of radiolabeled glycylsarcosine (Gly-Sar) uptake into Caco-2 cells done for 15 min at 37 degree C with compound; type: functional, cell-based; settings: Homo sapiens, Caco-2, 0.25 h
[5] = Inhibition of radiolabeled glycylsarcosine (Gly-Sar) uptake into chinese hamster ovary cells transfected with human PepT1 (CHO/hPepT1) done for 5-20 min at 37 degree C with compound; type: functional, cell-based; settings: Cricetulus griseus
[6] = Area under concentration of compound in rats at a dose of 5 mg equiv 1/kg; type: ADME; settings: rat, in vivo; procedure, shortened: as §1
[7] = Plasma concentration of the prodrug and LY-354740 against the metabotropic glutamate receptor in rats after an oral dose of corresponding prodrug in 5 mg equiv 1/kg at 3 houre; type: ADME; settings: rat; procedure, shortened: as §1
[8] = system: Rattus norvegicus; assay: Minimally effective dose for suppression of startle in rat fear-potentiated startle assay, p.o.; Range = 0.3-3.0 mg/kg; type: functional; settings: po, read-out: MED
[9] = system: Rattus norvegicus; assay: Duration of suppression of compound in rat fear-potentiated startle assay at an oral dose of 3.0 mg/kg; Range = 8-24 h; type: functional
[10] = molecular target: Metabotropic glutamate receptor 2 (Homo sapiens, UniProt Q14416); assay: Inhibition of [3H]LY-341,495 binding to recombinant human mGlu2 receptors
Metabotropic glutamate receptor 2 (Homo sapiens, UniProt Q14416), sequence (Q14416 whole entry): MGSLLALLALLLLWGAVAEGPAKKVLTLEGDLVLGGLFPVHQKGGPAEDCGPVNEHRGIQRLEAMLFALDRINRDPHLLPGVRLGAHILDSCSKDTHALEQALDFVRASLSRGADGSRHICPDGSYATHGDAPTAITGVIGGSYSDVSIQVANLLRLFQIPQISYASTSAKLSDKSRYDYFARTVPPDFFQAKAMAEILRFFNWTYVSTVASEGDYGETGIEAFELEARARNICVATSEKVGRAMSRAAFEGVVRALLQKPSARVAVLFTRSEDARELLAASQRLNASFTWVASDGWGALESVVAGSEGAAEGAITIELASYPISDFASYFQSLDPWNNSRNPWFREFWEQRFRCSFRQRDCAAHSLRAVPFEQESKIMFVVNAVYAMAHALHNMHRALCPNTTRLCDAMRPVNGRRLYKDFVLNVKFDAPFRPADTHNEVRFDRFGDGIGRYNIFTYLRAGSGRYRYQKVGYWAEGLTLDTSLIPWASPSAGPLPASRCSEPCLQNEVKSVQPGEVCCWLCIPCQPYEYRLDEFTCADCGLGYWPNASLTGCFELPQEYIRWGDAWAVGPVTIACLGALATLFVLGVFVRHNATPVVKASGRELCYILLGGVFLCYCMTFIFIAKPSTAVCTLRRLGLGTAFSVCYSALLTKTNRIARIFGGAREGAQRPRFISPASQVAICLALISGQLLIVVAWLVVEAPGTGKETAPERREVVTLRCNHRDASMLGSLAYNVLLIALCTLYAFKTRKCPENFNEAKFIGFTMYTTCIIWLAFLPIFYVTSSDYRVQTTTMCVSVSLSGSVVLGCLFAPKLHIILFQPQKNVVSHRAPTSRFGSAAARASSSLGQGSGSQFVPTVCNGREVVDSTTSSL

[11] = molecular target: Metabotropic glutamate receptor 3 (Homo sapiens, UniProt Q14832); assay: Inhibition of [3H]LY-341,495 binding to recombinant human mGlu3 receptors
Metabotropic glutamate receptor 3, sequence (Q14832 whole entry): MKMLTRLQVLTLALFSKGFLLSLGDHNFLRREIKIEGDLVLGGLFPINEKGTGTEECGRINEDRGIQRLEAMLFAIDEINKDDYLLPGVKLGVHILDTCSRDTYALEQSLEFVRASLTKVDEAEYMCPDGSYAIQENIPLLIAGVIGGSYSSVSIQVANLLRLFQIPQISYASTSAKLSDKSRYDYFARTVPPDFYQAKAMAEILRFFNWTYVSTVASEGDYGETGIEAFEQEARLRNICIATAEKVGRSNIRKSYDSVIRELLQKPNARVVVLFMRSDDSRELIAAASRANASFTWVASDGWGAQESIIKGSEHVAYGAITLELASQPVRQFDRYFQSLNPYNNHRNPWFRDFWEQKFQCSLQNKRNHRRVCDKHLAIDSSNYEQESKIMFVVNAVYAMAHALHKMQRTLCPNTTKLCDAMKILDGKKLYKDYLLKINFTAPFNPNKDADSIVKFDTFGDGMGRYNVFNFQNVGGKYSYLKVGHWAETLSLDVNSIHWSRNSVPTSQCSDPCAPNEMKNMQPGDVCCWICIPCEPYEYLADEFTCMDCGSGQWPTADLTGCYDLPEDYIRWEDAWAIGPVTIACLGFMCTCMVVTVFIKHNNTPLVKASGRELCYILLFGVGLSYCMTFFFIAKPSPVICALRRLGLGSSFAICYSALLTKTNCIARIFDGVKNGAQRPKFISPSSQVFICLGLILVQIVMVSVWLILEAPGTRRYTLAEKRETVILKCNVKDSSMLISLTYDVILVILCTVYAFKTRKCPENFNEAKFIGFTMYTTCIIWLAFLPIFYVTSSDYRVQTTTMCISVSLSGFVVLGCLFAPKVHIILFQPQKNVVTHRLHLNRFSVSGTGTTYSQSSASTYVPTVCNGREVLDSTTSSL

[12] = system: Rattus norvegicus; assay: Onset of suppression of startle of compound in rat fear-potentiated startle assay at an oral dose of 3.0 mg/kg; type: functional
[13] = system: Rattus norvegicus; assay: Onset of suppression of startle of compound in rat fear-potentiated startle assay at an oral dose of 0.01 and 0.1 mg/kg; type: functional
Procedure, shortened: (§2)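 Fed rats dosed orally. Three-day protocol: day 1 baseline startle (30 × 120 dB), groups of n = 8. Day 2 conditioning: 10 light (5 s)–shock (0.5 mA, 500 ms) pairings. Day 3, 24 h later: 20 noise-alone and 20 light+noise trials. Compound given at set pretreatment times before testing. Diazepam 0.6 mg/kg ip, 30 min pre-test, as positive control. MED = lowest dose with p < 0.05 versus control.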

[14] = molecular target: Metabotropic glutamate receptor 2 (Rattus norvegicus, UniProt P31421); assay: Inhibition of [3H]LY-341,495 binding to mGlu2 receptors of rat brain
Metabotropic glutamate receptor 2 (Rattus norvegicus, UniProt P31421), sequence (P31421 whole entry): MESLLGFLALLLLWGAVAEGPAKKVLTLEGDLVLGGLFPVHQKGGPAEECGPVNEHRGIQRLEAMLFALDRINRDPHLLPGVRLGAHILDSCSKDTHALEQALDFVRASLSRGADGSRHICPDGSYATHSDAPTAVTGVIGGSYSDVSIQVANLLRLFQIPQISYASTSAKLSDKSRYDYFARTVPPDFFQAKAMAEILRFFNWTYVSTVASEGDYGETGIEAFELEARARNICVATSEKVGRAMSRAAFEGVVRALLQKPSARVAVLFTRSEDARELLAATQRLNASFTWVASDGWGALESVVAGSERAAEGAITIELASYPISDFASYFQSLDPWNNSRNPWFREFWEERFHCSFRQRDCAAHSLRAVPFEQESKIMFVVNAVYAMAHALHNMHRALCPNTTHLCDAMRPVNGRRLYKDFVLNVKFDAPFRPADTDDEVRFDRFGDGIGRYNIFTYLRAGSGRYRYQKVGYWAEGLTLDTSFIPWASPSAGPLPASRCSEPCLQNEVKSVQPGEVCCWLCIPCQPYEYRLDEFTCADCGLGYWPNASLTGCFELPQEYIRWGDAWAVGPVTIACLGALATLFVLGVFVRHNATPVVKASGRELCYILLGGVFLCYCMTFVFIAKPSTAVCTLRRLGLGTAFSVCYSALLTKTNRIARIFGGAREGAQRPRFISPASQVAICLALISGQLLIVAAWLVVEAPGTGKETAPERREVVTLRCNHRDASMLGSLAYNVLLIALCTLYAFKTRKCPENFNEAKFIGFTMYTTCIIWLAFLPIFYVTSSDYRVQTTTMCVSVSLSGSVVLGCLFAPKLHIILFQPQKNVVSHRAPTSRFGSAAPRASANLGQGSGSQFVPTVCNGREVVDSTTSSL

[15] = system: Rattus norvegicus; assay: Minimally effective dose for suppression of startle in rat fear-potentiated startle assay, p.o.; type: functional; settings: po, read-out: MED; procedure, shortened: as §2
[16] = system: Rattus norvegicus; assay: Duration of suppression of compound in rat fear-potentiated startle assay at an oral dose of 0.1 mg/kg; type: functional; procedure, shortened: as §2
[17] = system: Rattus norvegicus; assay: Duration of suppression of compound in rat fear-potentiated startle assay at an oral dose of 0.01 mg/kg; Range = 4-8 h; type: functional; procedure, shortened: as §2

Row | Compound | Plasma concentration [1] [ng/mL] | Plasma concentration [2] [ng/mL] | Plasma concentration [3] [ng/mL] | IC50 [4] [µM] | IC50 [5] [µM] | also measured
1 | N[C@@]1(C(=O)N[C@@H](Cc2ccc(O)cc2)C(=O)O)CC[C@H]2[C@H](C(=O)O)[C@H]21 | 30 | 44 | 124 |  |  | 
2 | N[C@@]1(C(=O)N[C@@H](Cc2ccccc2)C(=O)O)CC[C@H]2[C@H](C(=O)O)[C@H]21 | 20 | 45 | 10 | 2680 | 1540 | AUC [6]: 11400 ng·h/mL
3 | CC[C@H](C)[C@H](NC(=O)[C@]1(N)CC[C@H]2[C@H](C(=O)O)[C@H]21)C(=O)O | 18 | 34 | 20 |  |  | 
4 | N[C@@]1(C(=O)N[C@@H](CO)C(=O)O)CC[C@H]2[C@H](C(=O)O)[C@H]21 | 36 |  | 53 |  |  | 
5 | CC(C)C[C@H](NC(=O)[C@]1(N)CC[C@H]2[C@H](C(=O)O)[C@H]21)C(=O)O | 450 | 798 | 919 | > 10000 | 620 | AUC [6]: 21300 ng·h/mL
6 | CC(C)[C@H](NC(=O)[C@]1(N)CC[C@H]2[C@H](C(=O)O)[C@H]21)C(=O)O | 10 | 17 | 10 |  |  | 
7 | CSCC[C@H](NC(=O)[C@]1(N)CC[C@H]2[C@H](C(=O)O)[C@H]21)C(=O)O | 602 | 808 | 889 |  |  | AUC [6]: 16600 ng·h/mL
8 | N[C@@]1(C(=O)NCC(=O)O)CC[C@H]2[C@H](C(=O)O)[C@H]21 | 19 |  |  |  |  | 
9 | CC(C)C[C@H](NC(=O)[C@]1(NC(=O)[C@H](C)N)CCC2C1[C@H]2C(=O)O)C(=O)O (stereo not given in full) | 44 | 26 | 55 | 3050 | 1340 | 
10 | C[C@H](N)C(=O)N[C@@H](C)C(=O)N[C@@]1(C(=O)O)CC[C@H]2[C@H](C(=O)O)[C@H]21.Cl | 3620 | 1554 | 734 | 7290 | 2880 | 
11 | Cl.O=C(O)[C@H]1[C@@H]2CC[C@@](NC(=O)[C@@H]3CCCN3)(C(=O)O)[C@@H]21 | 319 | 455 |  |  |  | Plasma concentration [7]: 670 ng/mL
12 | N[C@@]1(C(=O)O)CC[C@H]2[C@H](C(=O)O)[C@H]21 |  |  |  | > 10000 | > 19000 | minimal effective dose [8]: 3 mg/kg; Duration [9]: 24 h; Ki [10]: 0.0847 µM; Ki [11]: 0.126 µM; Onset [12]: <=1 hr

Now from value to molecule, other results behind:

Row | Plasma concentration [1] [ng/mL] | Plasma concentration [2] [ng/mL] | Plasma concentration [3] [ng/mL] | IC50 [4] [µM] | IC50 [5] [µM] | Compound | also measured
13 | 2009 | 1457 | 2032 |  |  | CC[C@H](C)[C@H](N)C(=O)N[C@@]1(C(=O)O)CC[C@H]2[C@H](C(=O)O)[C@H]21.Cl | 
14 | 1710 | 2763 | 1274 | 420 | 520 | Cl.N[C@@H](Cc1ccccc1)C(=O)N[C@@]1(C(=O)O)CC[C@H]2[C@H](C(=O)O)[C@H]21 | AUC [6]: 194 ng·h/mL
15 | 74 | 147 | 246 |  |  | Cl.NCCCC[C@H](N)C(=O)N[C@@]1(C(=O)O)CC[C@H]2[C@H](C(=O)O)[C@H]21 | 
16 | 1915 | 2163 |  |  |  | Cl.N[C@@H](Cc1ccc(O)cc1)C(=O)N[C@@]1(C(=O)O)CC[C@H]2[C@H](C(=O)O)[C@H]21 | 
17 | 4488 | 4323 | 1152 | 5010 | 1430 | CC(C)C[C@H](N)C(=O)N[C@@]1(C(=O)O)CC[C@H]2[C@H](C(=O)O)[C@H]21.Cl | AUC [6]: 0 ng·h/mL
18 | 3720 | 2107 |  |  |  | CSCC[C@H](N)C(=O)N[C@@]1(C(=O)O)CC[C@H]2[C@H](C(=O)O)[C@H]21.Cl | 
19 | 81 | 191 | 525 | > 10000 | 6660 | C[C@@H](N)C(=O)N[C@@]1(C(=O)O)CC[C@H]2[C@H](C(=O)O)[C@H]21.Cl | 
20 | 1707 | 1992 |  |  |  | Cl.NCC(=O)N[C@@]1(C(=O)O)CC[C@H]2[C@H](C(=O)O)[C@H]21 | 
21 | 1497 | 1365 |  |  |  | Cl.N[C@@H](CO)C(=O)N[C@@]1(C(=O)O)CC[C@H]2[C@H](C(=O)O)[C@H]21 | 
22 | 2387 | 2124 | 1136 |  |  | CC(C)[C@H](N)C(=O)N[C@@]1(C(=O)O)CC[C@H]2[C@H](C(=O)O)[C@H]21.Cl | 
23 | 1478 | 894 | 877 | 6310 | 1700 | CC(C)C[C@@H](N)C(=O)N[C@@]1(C(=O)O)CC[C@H]2[C@H](C(=O)O)[C@H]21.Cl | 
24 | 3732 | 3381 | 1770 | 300 | 120 | C[C@H](N)C(=O)N[C@@]1(C(=O)O)CC[C@H]2[C@H](C(=O)O)[C@H]21.Cl [TALAGLUMETAD HYDROCHLORIDE] | Onset [13]: <=1 hr; Ki [14]: > 10 µM; minimal effective dose [15]: 0.01 mg/kg; Duration [16]: >=24 hr; Duration [17]: 8 h; Ki [10]: > 10 µM; Ki [11]: > 10 µM; AUC [6]: 0 ng·h/mL
